# From PubChem BioAssay AID492951 (Molecular Libraries Program, Specialized Chemistry Center, …, 2010)
# Active and inactive are the calls of the source.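 How the source made its calls: active means inhibition above 10%; inactive means the rest.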
# Molecular target: Hexokinase-4 (Homo sapiens) (UniProt P35557)
# Assay: hGlck enzyme activity off-target inhibitors – biochemical, recombinant hGlck, counter-screen for TbHK1 inhibitor project (AID 492951)
# Conditions: G6PDH-coupled NADH absorbance 340 nm, at 10 µM; hits give high values
# How it was run: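 Technique – A340 of NADH · Material – recombinant human glucokinase, G6PDH-coupled · Medium – TEA buffer pH 7.9 with 3.3 mM MgCl2, 0.75 mM NAD+ · Doses – single final test compound dose of 10 µM · Repeats – three replicates per compound · Times – 10 min preincubation at room temperature · Also added – glucose 20 mM and ATP 1 mM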
# Hexokinase-4 (Homo sapiens), sequence (P35557 whole entry, looked up): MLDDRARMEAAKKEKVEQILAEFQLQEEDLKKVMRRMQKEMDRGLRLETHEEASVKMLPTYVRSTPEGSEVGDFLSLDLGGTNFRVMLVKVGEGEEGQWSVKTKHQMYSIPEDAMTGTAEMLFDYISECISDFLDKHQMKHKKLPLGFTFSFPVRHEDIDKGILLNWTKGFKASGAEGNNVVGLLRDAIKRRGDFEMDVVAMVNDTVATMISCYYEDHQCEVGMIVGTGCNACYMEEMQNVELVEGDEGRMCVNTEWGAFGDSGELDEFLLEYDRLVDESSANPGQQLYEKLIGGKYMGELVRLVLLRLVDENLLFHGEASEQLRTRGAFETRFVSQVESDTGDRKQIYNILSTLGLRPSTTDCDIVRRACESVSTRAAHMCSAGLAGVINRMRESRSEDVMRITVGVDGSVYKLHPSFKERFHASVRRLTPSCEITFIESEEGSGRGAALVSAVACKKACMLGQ
Compound,inhibition,outcome
CN(C)c1cccc(NC(=O)Cn2sc3ccccc3c2=O)c1,16.7% (active),–
COc1ccc(C(=O)Nc2c(C(=O)O)ccc(Cl)c2Cl)cc1,10.6% (inactive),–
Cc1cccc(C(=O)Nc2cc(Cl)ccc2C(=O)O)c1,–,inactive
O=C(Nc1cc(Cl)ccc1C(=O)O)c1ccc(I)cc1,22.9% (active),–
COc1ccc(C(=O)Nc2cc(-c3ccccc3)ccc2C(=O)O)cc1,–,inactive
COc1ccc(C(=O)Nc2ccc(Cl)cc2C(=O)O)cc1,–,inactive
CCCCCC(=O)Nc1cc(Cl)ccc1C(=O)O,–,inactive
O=C1c2cc(Br)ccc2S(=O)N1c1ccccc1 (stereo not drawn),–,inactive
COc1ccc(C(=O)NCC(=O)O)cc1,20.5% (active),–
CCOC(=O)c1ccncc1NC(=O)c1ccc(OC)cc1,–,inactive
COc1ccc(C(=O)Nc2cc(F)ccc2C(=O)O)cc1,–,inactive
COc1ccccc1C(=O)Nc1cc(Cl)ccc1C(=O)O,–,inactive
O=C(Nc1cc(Cl)ccc1C(=O)O)c1ccccc1,–,inactive
Cc1ccccc1NC(=O)Cn1sc2ccccc2c1=O,–,inactive
Cc1ccc(-n2sc3ccccc3c2=O)cc1,26.1% (active),–
CCOC(=O)Cn1sc2ccccc2c1=O,–,inactive
COc1ccc(-c2nc3c(Cl)c(Cl)ccc3c(=O)o2)cc1,9.2% (inactive),–
O=C(Nc1ccc([N+](=O)[O-])cc1Cl)c1cc(Cl)ccc1O,32.1% (active),–
COc1ccc(C(=O)Nc2cc(I)ccc2C(=O)O)cc1,–,inactive

Compound,inhibition,outcome
CCc1ccc(C(=O)Nc2cc(Cl)ccc2C(=O)OC)cc1,14.5% (active),–
CC(C)(C)c1ccc(C(=O)Nc2cc(Cl)ccc2O)cc1,–,inactive
O=C(CCn1sc2ccccc2c1=O)Nc1ccccc1,–,inactive
O=C(Cn1sc2ccccc2c1=O)Nc1ccc(Br)cc1,33.8% (active),–
CC(C)(C)c1ccc(C(=O)Nc2c(C(=O)O)ccc(Cl)c2Cl)cc1,–,inactive
COc1cccc(NC(=O)Cn2sc3ccccc3c2=O)c1,2.9% (inactive),–
Cc1cc(C(C#N)c2ccc(Cl)cc2)c(Cl)cc1NC(=O)c1cc(I)cc(I)c1O (stereo not drawn),24.3% (active),–
O=c1c(Br)csn1-c1ccc(Br)cc1,32.2% (active),–
N#Cc1ccccc1NC(=O)Cn1sc2ccccc2c1=O,10.9% (active),–
COc1ccc(C(=O)Nc2cc(Cl)c(C)cc2C(=O)O)cc1,17.6% (active),–
O=C(Nc1ccccc1)c1cc(F)ccc1S,3.6% (inactive),–
COC(=O)c1cc(Cl)ccc1NC(=O)c1ccc(OC)cc1,–,inactive
O=C(O)c1ccc(Cl)cc1NC(=O)c1coc2ccccc12,–,inactive
O=C(Cn1sc2ccccc2c1=O)Nc1ccccc1C(F)(F)F,11.1% (active),–
COc1ccc(C(=O)Nc2cc(Cl)c(Br)cc2C(=O)O)cc1,22.3% (active),–
COc1ccc(C(=O)Nc2ccccc2C(=O)O)cc1Cl,11.9% (active),–
COC(=O)c1ccc(Cl)cc1NC(=O)c1ccc(OC)cc1,18.2% (active),–
CN(C)S(=O)(=O)c1cccc(-n2sc3ccccc3c2=O)c1,22.1% (active),–
COc1ccc(C(=O)NC(CC(=O)O)c2ccccc2)cc1 (stereo not drawn),4% (inactive),–
